# Measurements gathered from unrelated publications.
# Compare with care: the assays were run in different laboratories.
# Target: Cytoplasmic tyrosine-protein kinase BMX (BMX, Homo sapiens, UniProt P51813)
# Sequence (P51813 1-675, as in one of the studies): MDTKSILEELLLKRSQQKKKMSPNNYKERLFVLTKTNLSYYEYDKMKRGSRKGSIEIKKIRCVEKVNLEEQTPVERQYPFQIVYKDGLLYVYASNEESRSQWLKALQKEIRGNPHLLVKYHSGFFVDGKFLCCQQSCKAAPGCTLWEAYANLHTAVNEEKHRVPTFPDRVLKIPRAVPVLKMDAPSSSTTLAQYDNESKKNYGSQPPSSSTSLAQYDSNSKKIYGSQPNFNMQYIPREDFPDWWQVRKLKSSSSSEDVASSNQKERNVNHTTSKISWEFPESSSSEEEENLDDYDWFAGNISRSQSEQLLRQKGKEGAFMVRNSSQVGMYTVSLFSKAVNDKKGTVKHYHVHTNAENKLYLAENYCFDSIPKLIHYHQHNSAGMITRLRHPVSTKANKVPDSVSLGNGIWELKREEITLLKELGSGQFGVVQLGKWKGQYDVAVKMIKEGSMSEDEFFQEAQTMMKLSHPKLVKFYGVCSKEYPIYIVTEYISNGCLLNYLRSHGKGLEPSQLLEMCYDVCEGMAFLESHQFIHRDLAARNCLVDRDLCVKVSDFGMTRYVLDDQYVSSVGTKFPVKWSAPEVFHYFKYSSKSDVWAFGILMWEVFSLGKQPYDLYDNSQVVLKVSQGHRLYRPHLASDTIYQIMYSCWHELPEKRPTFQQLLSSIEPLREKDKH
SMILES,read-out,mode,technique,concentration,endpoint,value
C#Cc1n[nH]c2c(-c3cn([C@@H](C)c4ccccn4)c(=O)[nH]c3=O)cc(F)cc12,enzyme activity,inhibitor,,0.1 µM,inhibition,-1.6%
COc1ncccc1-c1cnn2ccc(N3CCN(C(=O)OC(C)C)CC3)nc12,binding,,competition with immobilised ligand,1 µM,remaining binding,91%
Cn1cc(-c2cccc(N3CCc4c(sc5c4CC(C)(C)C5)C3=O)c2CO)cc(Nc2ccncn2)c1=O,enzyme activity,inhibitor,,1 µM,inhibition,49%
Cn1cncc1[C@@](O)(COc1ccc(C#N)cc1-c1ccc(OC(F)(F)F)cc1)c1ccc(C#N)cc1,cell-free assay,,competition with immobilised ligand,1 µM,remaining binding,64%
CCn1cnc2c(Nc3cccc(Cl)c3)nc(N[C@H]3CCCC[C@H]3N)nc21,enzyme activity,inhibitor,,0.5 µM,remaining activity,90.7%
N#CC1(c2ccccn2)CCN(Cc2cc(C(=O)O)c(=O)n3ccccc23)CC1,cell-free assay,,competition with immobilised ligand,1 µM,remaining binding,88%
Cn1cc(-c2cc(F)cc(N3CCn4c(cc5c4CCCC5)C3=O)c2CO)cc(Nc2ccc(N3CCN(C4COC4)CC3)cn2)c1=O,enzyme activity,inhibitor,,0.1 µM,inhibition,37%
O=c1[nH]c2ccccc2n1C1CCN(Cc2ccc(-c3[nH]c4cc5ncnc5cc4nc3-c3ccccc3)cc2)CC1,cell-free assay,,,0.5 µM,remaining signal,108%
C#Cc1n[nH]c2c(-c3cn([C@@H](C)c4ccccc4)c(=O)[nH]c3=O)cc(F)cc12,enzyme activity,inhibitor,,0.1 µM,inhibition,-7.4%
Nc1ncc(-c2nc(N3CCOCC3)nc(N3CCOCC3)n2)c(C(F)F)n1,binding,,competition with immobilised ligand,10 µM,remaining binding,86%
Cc1nn(C)cc1-c1nc2c(N3CCN(Cc4ccc(Cl)cc4)CC3)c(Cl)cnc2[nH]1,binding,,competition with immobilised ligand,1 µM,remaining binding,100%
